Data taken from PubChem BioAssay AID652011 (Sanford-Burnham Center for Chemical Genomics, 2013).
Where “and” joins values, the source holds several entries; their conditions need not be identical. Identical values can stand only once.

The compounds below were run against Hypoxia-inducible factor 1-alpha (Homo sapiens) (UniProt Q16665) (assay: HIF-1a and HIF-2a reporter inhibitors, SAR follow-up, cell-based, luminescence, MIAPaCa-2, 786-0, panel (AID 652011)). Details: MIAPaCa-2/PANC HIF reporter, luciferase luminescence, desferoxamine, overnight, HIF1a, run 2; at 99 µM (top of the series).
Hypoxia-inducible factor 1-alpha (Homo sapiens), sequence (Q16665 whole entry, looked up): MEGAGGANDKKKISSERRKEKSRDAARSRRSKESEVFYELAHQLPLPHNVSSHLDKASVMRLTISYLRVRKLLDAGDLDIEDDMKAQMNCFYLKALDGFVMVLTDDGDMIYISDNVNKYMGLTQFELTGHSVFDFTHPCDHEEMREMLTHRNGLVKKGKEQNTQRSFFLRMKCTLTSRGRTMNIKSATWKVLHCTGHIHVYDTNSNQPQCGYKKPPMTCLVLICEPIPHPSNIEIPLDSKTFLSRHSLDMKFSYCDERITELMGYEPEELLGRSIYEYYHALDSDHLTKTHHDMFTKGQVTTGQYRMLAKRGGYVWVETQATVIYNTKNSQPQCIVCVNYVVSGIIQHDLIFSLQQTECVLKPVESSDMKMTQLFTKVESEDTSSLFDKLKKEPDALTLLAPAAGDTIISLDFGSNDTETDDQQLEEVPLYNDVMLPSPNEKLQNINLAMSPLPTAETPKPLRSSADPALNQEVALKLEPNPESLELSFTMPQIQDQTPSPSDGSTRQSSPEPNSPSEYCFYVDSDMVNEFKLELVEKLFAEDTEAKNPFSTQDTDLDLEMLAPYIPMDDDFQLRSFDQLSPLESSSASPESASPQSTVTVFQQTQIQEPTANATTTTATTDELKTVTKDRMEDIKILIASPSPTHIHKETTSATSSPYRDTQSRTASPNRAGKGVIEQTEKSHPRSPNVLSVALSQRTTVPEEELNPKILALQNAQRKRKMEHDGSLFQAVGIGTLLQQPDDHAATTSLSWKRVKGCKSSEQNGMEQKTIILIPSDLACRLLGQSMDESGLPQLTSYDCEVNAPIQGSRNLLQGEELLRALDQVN
How it was run: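 Probe or stimulus – desferoxamine stimulus · Times – overnight compound incubation at 37 °C, 10 min reagent · Doses – compounds from 10 mM and 0.3125 mM stocks, 1% DMSO final · Technique – luminescence, One-Glo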

Row | SMILES | inhibition
1 | CC(C)(C)NC(=O)CCc1nc(-c2ccc(C(C)(C)C)cc2)no1 | 96.7%
2 | CC(C)c1ccc(-c2noc(CCC(=O)NC(C)(C)C)n2)cc1 | 38.8%
3 | CCNC(=O)CCc1nc(-c2ccc(C(C)(C)C)cc2)no1 | 10.5% and -4.06%
4 | CCOc1ccccc1NC(=O)CCc1nc(-c2ccc(C(C)(C)C)cc2)no1 | 60%
5 | CCNC(=O)CCc1nc(-c2cccc(OC)c2)no1 | -31.4%
6 | CCCCc1ccc(-c2noc(CCC(=O)NCC)n2)cc1 | 17.4%
7 | CCNC(=O)CCc1nc(-c2ccc(OCC)cc2)no1 | -42.2%
8 | CNC(=O)CCc1nc(-c2ccc(F)cc2)no1 | -36.7%
9 | CC(C)(C)c1ccc(-c2noc(CCC(=O)NC3CC3)n2)cc1 | -29.7%
10 | CNC(=O)CCc1nc(-c2ccc(C)cc2)no1 | 20.3%
11 | O=C(CCc1nc(-c2ccccc2)no1)NC1CC1 | -23.4%
12 | CCCCc1ccc(-c2noc(CCC(=O)NC(C)CC)n2)cc1 (stereo unspecified) | 58.1%
13 | CCCCc1ccc(-c2noc(CCC(=O)NC)n2)cc1 | 9.8%
14 | CC(C)(C)NC(=O)CCc1nc(-c2ccccc2)no1 | -36.5%
15 | CCNC(=O)CCc1nc(-c2c(Cl)cccc2Cl)no1 | 28.8%
16 | CCCCc1ccc(-c2noc(CCC(=O)NC3CC3)n2)cc1 | 36%

Row | SMILES | inhibition
17 | CN(C)C(=O)CCc1nc(-c2ccc(C(C)(C)C)cc2)no1 | -8.56% and -52.1%
18 | COc1ccccc1NC(=O)CCc1nc(-c2ccc(C(C)(C)C)cc2)no1 | 81.3%
19 | CC(C)(C)c1ccc(-c2noc(CCC(=O)NC3CCCCC3)n2)cc1 | 55.9%
20 | CC(C)(C)c1ccc(-c2noc(CCC(=O)Nc3cccc([N+](=O)[O-])c3)n2)cc1 | 91.4%
21 | CC(C)c1ccc(-c2noc(CCC(=O)NC3CC3)n2)cc1 | -9.97%
22 | CC(C)(C)c1ccc(-c2noc(CCC(=O)O)n2)cc1 | 94.9%
23 | CCCNC(=O)CCc1nc(-c2ccc(C(C)(C)C)cc2)no1 | 9.39%
24 | O=C(O)CCc1nc(-c2ccccc2)no1 | 16.7%
25 | CC(C)(C)c1ccc(-c2noc(CCC(=O)Nc3ccccc3)n2)cc1 | 60.5%
26 | CC(C)(C)c1ccc(-c2noc(CCC(=O)NCc3ccco3)n2)cc1 | 93.7% and 85.5%
27 | CC(C)(C)c1ccc(-c2noc(CCC(N)=O)n2)cc1 | 31.2% and -6.5%
28 | CNC(=O)CCc1nc(-c2ccc(Cl)cc2)no1 | -33.8%
29 | CCc1ccc(-c2noc(CCC(=O)NC(C)CC)n2)cc1 (stereo unspecified) | -24.3%
30 | CCOc1ccc(-c2noc(CCC(=O)O)n2)cc1 | 70.3%
31 | C=CCNC(=O)CCc1nc(-c2ccc(C(C)(C)C)cc2)no1 | 34.7%
